Source: PubChem BioAssay
Values without a mark were called inactive. Activity calls are given as the source filed them.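 The calls were made as follows, unless noted: active = fluorescence slope after compound addition differing from the mean of all screened samples at 99.7% confidence, in either direction; inactive = the rest.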

biological target: Alpha-2C adrenergic receptor (Homo sapiens) (UniProt P18825); assay: modulators of alpha2C/GIRK thallium flux, primary screen, cell-based, HEK293 alpha2C/GIRK1/2 (AID 624); details: thallium flux BTC fluorescence, at 10 µM, actives lie on both sides;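 also: slope of fluorescence ratio to pre-addition baseline per second over 15 to 24 s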
Sequence (P18825 whole entry, looked up): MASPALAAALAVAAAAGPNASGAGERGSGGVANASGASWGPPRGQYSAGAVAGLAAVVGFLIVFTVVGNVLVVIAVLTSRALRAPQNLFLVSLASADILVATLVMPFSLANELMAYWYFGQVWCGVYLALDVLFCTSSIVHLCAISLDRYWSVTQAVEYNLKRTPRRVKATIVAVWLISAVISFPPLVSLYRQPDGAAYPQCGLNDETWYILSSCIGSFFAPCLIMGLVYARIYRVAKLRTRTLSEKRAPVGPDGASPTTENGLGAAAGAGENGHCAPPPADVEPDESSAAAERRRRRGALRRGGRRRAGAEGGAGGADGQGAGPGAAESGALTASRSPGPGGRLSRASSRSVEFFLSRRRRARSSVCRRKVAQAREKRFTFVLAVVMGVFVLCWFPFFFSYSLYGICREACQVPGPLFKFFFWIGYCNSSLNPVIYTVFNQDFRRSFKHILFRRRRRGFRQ

Row | SMILES | slope
1 | O=C1CCC(C(=O)N(Cc2ccco2)C2(C(=O)NC3CCCC3)CCCCC2)N1 (stereo not drawn) | 0.00488
2 | O=C(NC1CCCCCCC1)C1CCN(c2nc3ccccc3o2)CC1 | 0.0059
3 | COc1ccccc1N1CCN(c2cc(N3CCCC3)nc(C)n2)CC1 | 0.0045
4 | CCN(CC(=O)Nc1ccc2c(c1)OCCO2)Cc1cc(=O)oc2cc(C)c(C)cc12 | 0.00545
5 | Cc1ccc2cc(C(c3nnnn3C3CCCC3)N3CCN(c4ccc(F)cc4)CC3)c(=O)[nH]c2c1 (stereo not drawn) | 0.00624
6 | COc1ccccc1N1CCN(C(=O)c2cc(-c3ccc(Cl)c(Cl)c3)on2)CC1 | 0.00441
7 | COC(=O)c1sc(S(=O)(=O)N2CCN(c3ccccc3)CC2)c(C(=O)OC)c1C | 0.00645
8 | Cc1cc(NC(=O)CSc2nc(C3CCCCC3)nc3ccccc23)no1 | 0.00411
9 | COc1ccc(Cl)c(NC(=O)NCCN2CCN(c3ccccc3)CC2)c1 | 0.00501
10 | Cc1ccc(S(=O)(=O)N2CCN(C(=O)N3CCOCC3)C2c2ccc(N(C)C)cc2)cc1 (stereo not drawn) | 0.00452
11 | CCOC(=O)c1c(N)c(C#N)nn1-c1ccccc1C(=O)OC | 0.00521
12 | Cc1cc(C)n(C(C)n2nc(C)cc2C)n1 | 0.00585
13 | CCCCCCn1c(CN2CCCC(C)C2)nc2c1c(=O)n(C)c(=O)n2C (stereo not drawn) | 0.00516
14 | Cc1cccc(NC(=O)c2ccc(S(=O)(=O)N(C)C)cc2)n1 | 0.00507
15 | Cn1cnnc1Sc1nc2c(c(=O)n(C)c(=O)n2C)n1Cc1ccccc1Cl | 0.005
16 | COC(=O)Nc1ccc(S(=O)(=O)N2CCCCCC2)cc1 | 0.0065
17 | Cc1cc(=O)c2n(Cc3ccccc3Cl)nc[n+]2[nH]1 | 0.00447
18 | Cn1c(=O)[nH]c(=O)c2c1nc(Br)n2CCCSc1nc2ccccc2o1 | 0.00502
19 | Cc1ccc(C(=O)Nc2c(C(=O)N3CCOCC3)cnn2-c2ccccc2)cc1 | 0.00471
20 | COc1ccc(C(=O)NCCC(C)C)cc1S(=O)(=O)N1CCOCC1 | 0.00454

Row | SMILES | slope
21 | O=C(NC1=NCCS1)c1ccc2c(c1)C(=O)N(Cc1ccco1)C2=O | 0.00529
22 | CCN(C(=O)c1cccs1)c1nnc(-c2ccncc2)s1 | 0.00498
23 | O=C(c1nn2cccnc2c1Cl)N1CCN(c2ccccc2)CC1 | 0.00475
24 | CC12CCC(C(=O)N3CCN(C(=O)C45CCC(C)(C(=O)O4)C5(C)C)CC3)(OC1=O)C2(C)C | 0.00544
25 | CSc1nnc(-c2ccccc2)n1C | 0.00519
26 | O=C(COC(=O)c1ccccc1C(=O)c1ccccc1)c1ccco1 | 0.00441
27 | CN(CC(=O)Nc1cccnc1)S(=O)(=O)c1cc(Cl)ccc1Cl | 0.00566
28 | O=C(CSc1n[nH]c(=O)[nH]c1=O)c1ccccc1 | 0.00685
29 | O=C(NCCCN1CCN(c2cccc(Cl)c2)CC1)c1ccc(N2CCCC2=O)cc1 | 0.00509
30 | CCN1C(=O)/C(=C/N(C)c2ccccc2)OC1=S | 0.00485
31 | Cc1nnc(SCC(=O)NCc2ccc3c(c2)OCO3)s1 | 0.00565
32 | Cc1cccc(NC(=O)CCCCCN2C(=O)c3ccccc3C2=O)n1 | 0.00404
33 | COc1ccc(-n2nc3cc(C)c(N)c(Br)c3n2)cc1 | 0.00393
34 | Cc1ccc(S(=O)(=O)N(CC(=O)N2CCC(C(N)=O)CC2)Cc2ccc(F)cc2)cc1 | 0.00526
35 | Cc1ccc(-n2c(C)cc3c2CCCC3=O)cc1 | 0.00516
36 | CC1CCCCC1NC(=O)COc1ccc(-n2cnnn2)cc1 (stereo not drawn) | 0.00588
37 | CSc1ccccc1NC(=O)CN(c1ccccc1)S(=O)(=O)N(C)C | 0.00624
38 | O=C(C1CCCO1)N1CCN(S(=O)(=O)c2ccccc2)CC1 (stereo not drawn) | 0.00532
39 | O=C(Nc1ccc2oc(=O)ccc2c1)c1cccnc1 | 0.00437

tested on: not listed separately; assay: inhibitors of larval lipid processing in zebrafish, primary screen, whole organism, PED6 fluorescence, gall bladder and intestine (AID 686;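 active = a full or partial loss of lipid-probe fluorescence in the fish gall bladder, intestine or both, judged by eye; inactive = no fluorescence loss, or compound toxic to the fish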;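 also: larvae 5 to 7 days old with five fish per well; signal comes from phospholipase A2 cleavage of quenched PED6 carried via bile; overnight exposure to compound and PED6 before scoring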); details: Zebrafish larvae PED6 lipid processing, fluorescence scoring; screened at 20 µM (by protocol)
Procedure, shortened: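 Doses: 20 µM single dose. Test system: live zebrafish larvae aged 5-7 days, whole organism. Quantity: five larvae per well. Measured by: By-eye fluorescence microscopy. Reagent: ingested quenched lipid PED6 at 100 nM. Read-out: visual per-well fluorescence inhibition score. Times: overnight exposure of larvae to compound plus PED6.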

Row | SMILES | outcome
40 | O=C1CCC(C(=O)N(Cc2ccco2)C2(C(=O)NC3CCCC3)CCCCC2)N1 (stereo not drawn) | inactive
41 | O=C(NC1CCCCCCC1)C1CCN(c2nc3ccccc3o2)CC1 | inactive
42 | COc1ccccc1N1CCN(c2cc(N3CCCC3)nc(C)n2)CC1 | inactive
43 | CCN(CC(=O)Nc1ccc2c(c1)OCCO2)Cc1cc(=O)oc2cc(C)c(C)cc12 | inactive
44 | Cc1ccc2cc(C(c3nnnn3C3CCCC3)N3CCN(c4ccc(F)cc4)CC3)c(=O)[nH]c2c1 (stereo not drawn) | inactive; toxic
45 | COc1ccccc1N1CCN(C(=O)c2cc(-c3ccc(Cl)c(Cl)c3)on2)CC1 | inactive
46 | COC(=O)c1sc(S(=O)(=O)N2CCN(c3ccccc3)CC2)c(C(=O)OC)c1C | inactive
47 | Cc1cc(NC(=O)CSc2nc(C3CCCCC3)nc3ccccc23)no1 | inactive
48 | COc1ccc(Cl)c(NC(=O)NCCN2CCN(c3ccccc3)CC2)c1 | inactive
49 | Cc1ccc(S(=O)(=O)N2CCN(C(=O)N3CCOCC3)C2c2ccc(N(C)C)cc2)cc1 (stereo not drawn) | inactive
50 | CCOC(=O)c1c(N)c(C#N)nn1-c1ccccc1C(=O)OC | inactive
51 | Cc1cc(C)n(C(C)n2nc(C)cc2C)n1 | inactive
52 | CCCCCCn1c(CN2CCCC(C)C2)nc2c1c(=O)n(C)c(=O)n2C (stereo not drawn) | inactive
53 | Cc1cccc(NC(=O)c2ccc(S(=O)(=O)N(C)C)cc2)n1 | inactive
54 | Cn1cnnc1Sc1nc2c(c(=O)n(C)c(=O)n2C)n1Cc1ccccc1Cl | inactive
55 | COC(=O)Nc1ccc(S(=O)(=O)N2CCCCCC2)cc1 | inactive
56 | Cc1cc(=O)c2n(Cc3ccccc3Cl)nc[n+]2[nH]1 | inactive
57 | Cn1c(=O)[nH]c(=O)c2c1nc(Br)n2CCCSc1nc2ccccc2o1 | inactive
58 | Cc1ccc(C(=O)Nc2c(C(=O)N3CCOCC3)cnn2-c2ccccc2)cc1 | inactive
59 | COc1ccc(C(=O)NCCC(C)C)cc1S(=O)(=O)N1CCOCC1 | inactive

Row | SMILES | outcome
60 | O=C(NC1=NCCS1)c1ccc2c(c1)C(=O)N(Cc1ccco1)C2=O | inactive
61 | CCN(C(=O)c1cccs1)c1nnc(-c2ccncc2)s1 | inactive
62 | O=C(c1nn2cccnc2c1Cl)N1CCN(c2ccccc2)CC1 | inactive
63 | CC12CCC(C(=O)N3CCN(C(=O)C45CCC(C)(C(=O)O4)C5(C)C)CC3)(OC1=O)C2(C)C | inactive
64 | CSc1nnc(-c2ccccc2)n1C | inactive
65 | O=C(COC(=O)c1ccccc1C(=O)c1ccccc1)c1ccco1 | inactive
66 | CN(CC(=O)Nc1cccnc1)S(=O)(=O)c1cc(Cl)ccc1Cl | inactive
67 | O=C(CSc1n[nH]c(=O)[nH]c1=O)c1ccccc1 | inactive
68 | O=C(NCCCN1CCN(c2cccc(Cl)c2)CC1)c1ccc(N2CCCC2=O)cc1 | inactive
69 | CCN1C(=O)/C(=C/N(C)c2ccccc2)OC1=S | inactive
70 | Cc1nnc(SCC(=O)NCc2ccc3c(c2)OCO3)s1 | inactive
71 | Cc1cccc(NC(=O)CCCCCN2C(=O)c3ccccc3C2=O)n1 | inactive
72 | COc1ccc(-n2nc3cc(C)c(N)c(Br)c3n2)cc1 | inactive
73 | Cc1ccc(S(=O)(=O)N(CC(=O)N2CCC(C(N)=O)CC2)Cc2ccc(F)cc2)cc1 | inactive
74 | Cc1ccc(-n2c(C)cc3c2CCCC3=O)cc1 | inactive
75 | CC1CCCCC1NC(=O)COc1ccc(-n2cnnn2)cc1 (stereo not drawn) | inactive
76 | CSc1ccccc1NC(=O)CN(c1ccccc1)S(=O)(=O)N(C)C | inactive
77 | O=C(C1CCCO1)N1CCN(S(=O)(=O)c2ccccc2)CC1 (stereo not drawn) | inactive
78 | O=C(Nc1ccc2oc(=O)ccc2c1)c1cccnc1 | inactive
